# According to ChEMBL document CHEMBL3808334, “Synthesis and in vitro evaluation of novel triazine analogues as anticancer agents and their interaction studies with bovine serum albumin” (Eur J Med Chem, 2016):
# Experiments:
# [1] = system: U-251; test: Growth inhibition of human U251 cells assessed as cell growth at 10^-5 M incubated for 48 hrs by sulforhodamine B assay; assay type: functional; conditions: U-251, 48 h, read-out: Activity
# [2] = system: Malme-3M; test: Growth inhibition of human MALME-3M cells assessed as cell growth at 10^-5 M incubated for 48 hrs by sulforhodamine B assay; assay type: functional; conditions: read-out: Activity
# [3] = system: NCI-H522; test: Growth inhibition of human NCI-H522 cells assessed as cell growth at 10^-6 M incubated for 48 hrs by sulforhodamine B assay; assay type: functional; conditions: NCI-H522, 48 h, read-out: Activity
# [4] = Growth inhibition of human SF539 cells assessed as cell growth at 10^-8 M incubated for 48 hrs by sulforhodamine B assay; assay type: functional; conditions: SF-539, 48 h, read-out: Activity
# [5] = system: K562; test: Growth inhibition of human K562 cells incubated for 48 hrs by sulforhodamine B assay; assay type: functional; conditions: K562, 48 h
# Outline: (§1)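 Cells were plated at 5,000–40,000 per well according to doubling time and preincubated 24 h at 37 °C in 5% CO2; time-zero plates were then TCA-fixed. Five concentrations (10-fold or ½-log dilutions, DMSO stock) were incubated 48 h. Cells were TCA-fixed, stained with 0.4% SRB and read at 515 nm. GI50 was taken where [(Ti−Tz)/(C−Tz)]×100 = 50.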
# [6] = Growth inhibition of human SF295 cells assessed as cell growth at 10^-7 M incubated for 48 hrs by sulforhodamine B assay; assay type: functional; conditions: SF-295, 48 h, read-out: Activity
# [7] = Growth inhibition of human UO31 cells assessed as cell growth at 10^-8 M incubated for 48 hrs by sulforhodamine B assay; assay type: functional; conditions: UO-31, 48 h, read-out: Activity
# [8] = Growth inhibition of human HCT116 cells assessed as cell growth at 10^-7 M incubated for 48 hrs by sulforhodamine B assay; assay type: functional; conditions: HCT-116, 48 h, read-out: Activity
# Outline: (§2)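 Cells seeded at 5,000–40,000/well according to doubling time and preincubated 24 h at 37 °C, 5% CO2. Time-zero plates were TCA-fixed. DMSO concentrate was diluted in medium with 50 µg/ml gentamicin to give five concentrations (10-fold or ½ log steps), then exposed 48 h. Cells were TCA-fixed, stained with 0.4% SRB and read at 515 nm. Percent growth was taken against time-zero and control; GI50, TGI and LC50 derived.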
# [9] = biological target: Albumin (Bos taurus, UniProt P02769); test: Binding affinity to bovine serum albumin assessed as binding constant in absorption spectra by Benesie-Hildebrand plot analysis; assay type: ADME; conditions: cattle, isolated protein
# Chain of Albumin (P02769 whole entry): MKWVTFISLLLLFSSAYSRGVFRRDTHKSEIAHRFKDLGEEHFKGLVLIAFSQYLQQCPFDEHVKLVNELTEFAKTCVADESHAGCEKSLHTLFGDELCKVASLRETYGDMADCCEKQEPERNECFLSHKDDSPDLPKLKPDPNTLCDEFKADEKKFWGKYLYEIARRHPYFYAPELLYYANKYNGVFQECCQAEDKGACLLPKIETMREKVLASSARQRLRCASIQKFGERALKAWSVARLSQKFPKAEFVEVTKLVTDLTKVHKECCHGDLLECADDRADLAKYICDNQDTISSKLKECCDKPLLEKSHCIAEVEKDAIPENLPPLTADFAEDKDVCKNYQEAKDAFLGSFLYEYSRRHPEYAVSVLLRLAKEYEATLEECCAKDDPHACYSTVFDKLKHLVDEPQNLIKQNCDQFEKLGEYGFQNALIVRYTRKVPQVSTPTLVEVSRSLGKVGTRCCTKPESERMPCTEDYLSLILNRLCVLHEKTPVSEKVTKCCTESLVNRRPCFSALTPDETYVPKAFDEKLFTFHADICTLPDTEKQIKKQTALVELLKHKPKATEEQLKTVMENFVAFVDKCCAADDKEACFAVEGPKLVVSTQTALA
# Outline: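 BSA, 10 µM, in 0.1 M phosphate buffer pH 7.4, titrated with compound (0–20 µM per the figure; diluted from 10⁻³ mol L⁻¹ DMSO stocks). Run at 300 K in a 1 cm quartz cell. UV spectra taken 200–800 nm after 5 min equilibration; fluorescence excited at 280 nm, emission 351 nm, slit 10 nm. K is the intercept/slope ratio of a linear fit of 1/(A₀−A) or 1/(F₀−F) vs 1/[compound].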
# [10] = system: KM12; test: Growth inhibition of human KM12 cells assessed as cell growth at 10^-6 M incubated for 48 hrs by sulforhodamine B assay; assay type: functional; conditions: KM12, 48 h, read-out: Activity
# [11] = system: MCF7; test: Growth inhibition of human MCF7 cells incubated for 48 hrs by sulforhodamine B assay; assay type: functional; conditions: MCF7, 48 h; outline: as §1
# [12] = system: 786-0; test: Growth inhibition of human 786-0 cells incubated for 48 hrs by sulforhodamine B assay; assay type: functional; conditions: 786-0, 48 h
# Outline: (§3)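 Five-dose assay: five concentrations from 10-fold or ½-log serial dilutions. Cells are plated at 5,000–40,000 per well according to doubling time, grown 24 h, then exposed 48 h at 37 °C, 5% CO₂. Fixed with cold 50% TCA (final addition) for 60 min at 4 °C and stained with 0.4% SRB in 1% acetic acid. Bound dye is solubilized in 10 mM Tris base and read at 515 nm. GI₅₀ is where [(Ti−Tz)/(C−Tz)]×100 = 50, with a time-zero plate as Tz.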
# [13] = Growth inhibition of human SF295 cells assessed as cell growth at 10 uM incubated for 48 hrs by sulforhodamine B assay; assay type: functional; conditions: SF-295, 48 h, read-out: Activity
# [14] = Growth inhibition of human DU145 cells assessed as cell growth at 10^-6 M incubated for 48 hrs by sulforhodamine B assay; assay type: functional; conditions: DU-145, 48 h, read-out: Activity; outline: as §2
# [15] = Growth inhibition of human OVCAR8 cells assessed as cell growth at 10^-5 M incubated for 48 hrs by sulforhodamine B assay; assay type: functional; conditions: OVCAR-8, 48 h, read-out: Activity
# [16] = Growth inhibition of human SW620 cells assessed as cell growth at 10^-5 M incubated for 48 hrs by sulforhodamine B assay; assay type: functional; conditions: SW-620, 48 h, read-out: Activity
# [17] = system: MDA-MB-435; test: Growth inhibition of human MDA-MB-435 cells assessed as cell growth at 10^-4 M incubated for 48 hrs by sulforhodamine B assay; assay type: functional; conditions: MDA-MB-435, 48 h, read-out: Activity
# [18] = Growth inhibition of human Hs 578T cells assessed as cell growth at 10^-7 M incubated for 48 hrs by sulforhodamine B assay; assay type: functional; conditions: read-out: Activity
# [19] = Growth inhibition of human SF268 cells assessed as cell growth at 10^-8 M incubated for 48 hrs by sulforhodamine B assay; assay type: functional; conditions: SF-268, 48 h, read-out: Activity
# [20] = system: U-251; test: Growth inhibition of human U251 cells assessed as cell growth at 10 uM incubated for 48 hrs by sulforhodamine B assay; assay type: functional; conditions: U-251, 48 h, read-out: Activity
# [21] = system: SR; test: Growth inhibition of human SR cells assessed as cell growth at 10^-8 M incubated for 48 hrs by sulforhodamine B assay; assay type: functional; conditions: read-out: Activity
# [22] = Growth inhibition of human LOXIMVI cells incubated for 48 hrs by sulforhodamine B assay; assay type: functional; conditions: LOX IMVI; outline: as §1
# [23] = Growth inhibition of human CNS cancer cells incubated for 48 hrs by sulforhodamine B assay; assay type: functional; conditions: Cancer cell lines; for CC50: read-out: LC50 (the source's name); outline: as §3
# [24] = system: MCF7; test: Growth inhibition of human MCF7 cells assessed as cell growth at 10^-5 M incubated for 48 hrs by sulforhodamine B assay; assay type: functional; conditions: MCF7, 48 h, read-out: Activity
# [25] = system: EKVX; test: Growth inhibition of human EKVX cells assessed as cell growth at 10^-5 M incubated for 48 hrs by sulforhodamine B assay; assay type: functional; conditions: read-out: Activity; outline: as §2
# [26] = read-out: LC50 (the source's name)
# [27] = read-out: pLC50 (the source's name) (converted)
smiles,measurement,setting,value
c1ccc(-c2nc(Nc3ccc(-c4nc5ccccc5[nH]4)cc3)nc(N3CCOCC3)n2)cc1,growth at 10 µM,[1],-85%
same,growth at 10 µM,[2],-73%
same,growth at 1 µM,[3],109%
same,growth at 0.01 µM,[4],98%
same,GI50,[5]; read-out: GI50,295 nM
same,CC50,[5]; [26],8310 nM
same,TGI,[5]; read-out: TGI,959 nM
same,GI50,[5]; read-out: pGI50 (converted),295 nM
same,CC50,[5]; [27],8320 nM
same,TGI,[5]; read-out: pTGI (converted),955 nM
same,growth at 0.1 µM,[6],101%
same,growth at 0.01 µM,[7],82%
same,growth at 0.1 µM,[8],100%
same,K,[9],1.2 ×10⁵ /M
same,growth at 1 µM,[10],85%
same,GI50,[11]; read-out: GI50,877 nM
same,CC50,[11]; [26],8560 nM
same,TGI,[11]; read-out: TGI,2850 nM
same,GI50,[11]; read-out: pGI50 (converted),871 nM
same,CC50,[11]; [27],8510 nM
same,TGI,[11]; read-out: pTGI (converted),2820 nM
same,GI50,[12]; read-out: GI50,257 nM
same,CC50,[12]; [26],4060 nM
same,TGI,[12]; read-out: TGI,1250 nM
same,GI50,[12]; read-out: pGI50 (converted),257 nM
same,CC50,[12]; [27],4070 nM
same,TGI,[12]; read-out: pTGI (converted),1260 nM
same,growth at 10 µM,[13],-76.4%
same,growth at 1 µM,[14],63%
same,growth at 10 µM,[15],-78%
same,growth at 10 µM,[16],-77%
same,growth at 100 µM,[17],-86%
same,growth at 0.1 µM,[18],94%
same,growth at 0.01 µM,[19],96%
same,growth at 10 µM,[20],-67.5%
same,growth at 0.01 µM,[21],100%
same,GI50,[22]; read-out: GI50,489 nM
same,TGI,[22]; read-out: TGI,2120 nM
same,GI50,[22]; read-out: pGI50 (converted),490 nM
same,TGI,[22]; read-out: pTGI (converted),2140 nM
same,GI50,[23],1410 nM
same,TGI,[23],3040 nM
same,CC50,[23],5980 nM
same,growth at 10 µM,[24],-57%
same,growth at 10 µM,[25],-70%
Fc1ccc(-c2nc(Nc3ccc(-c4nc5ccccc5[nH]4)cc3)nc(N3CCOCC3)n2)cc1,growth at 10 µM,[1],5%
same,growth at 10 µM,[2],-71%
same,growth at 1 µM,[3],97%
same,growth at 0.01 µM,[4],98%
same,GI50,[5]; read-out: GI50,2450 nM
same,CC50,[5]; [26],> 100000 nM
same,GI50,[5]; read-out: pGI50 (converted),2450 nM
same,CC50,[5]; [27],> 100000 nM
same,growth at 0.1 µM,[6],94%
same,growth at 0.01 µM,[7],88%
same,growth at 0.1 µM,[8],94%
same,K,[9],1 ×10⁵ /M
same,growth at 1 µM,[10],86%
same,GI50,[11]; read-out: GI50,2590 nM
same,CC50,[11]; [26],> 100000 nM
same,TGI,[11]; read-out: TGI,> 100000 nM
same,GI50,[11]; read-out: pGI50 (converted),2570 nM
same,CC50,[11]; [27],> 100000 nM
same,TGI,[11]; read-out: pTGI (converted),> 100000 nM
same,GI50,[12]; read-out: GI50,1440 nM
same,CC50,[12]; [26],7240 nM
same,TGI,[12]; read-out: TGI,3230 nM
same,GI50,[12]; read-out: pGI50 (converted),1450 nM
same,CC50,[12]; [27],7240 nM
same,TGI,[12]; read-out: pTGI (converted),3240 nM
same,growth at 10 µM,[13],-63.5%
same,growth at 1 µM,[14],98%
same,growth at 10 µM,[15],2%
same,growth at 10 µM,[16],-47%
same,growth at 100 µM,[17],-42%
same,growth at 0.1 µM,[18],93%
same,growth at 0.01 µM,[19],95%
same,growth at 10 µM,[20],6.38%
same,growth at 0.01 µM,[21],108%
same,GI50,[22]; read-out: GI50,1780 nM
same,TGI,[22]; read-out: TGI,3590 nM
same,GI50,[22]; read-out: pGI50 (converted),1780 nM
same,TGI,[22]; read-out: pTGI (converted),3630 nM
same,GI50,[23],2230 nM
same,TGI,[23],11800 nM
same,CC50,[23],8470 nM
same,growth at 10 µM,[24],1%
same,growth at 10 µM,[25],3%
